CHO parental Ca = signal in parental CHO cells, OX1R antagonist counter-screen | parental CHO-K1, ATP-induced calcium, Fluo-8 fluorescence | inhibition, % at 5.6 µM | 330,000 compounds, 0.63% hits | AID 463079;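 active = inhibition above that plate's mean sample inhibition plus 3 SD, cut at about 26% in these data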;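 also: 0% = ATP-challenged DMSO wells and 100% = DMSO wells without ATP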
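test system = CHO parental line | reagent = ATP stimulus | measured by = intracellular calcium via Fluo-8 no-wash fluorescent dye | control set = ATP and no-ATP DMSO wells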
TAAR1 antag = human TAAR1 antagonism; Q96RJ0; CHO RD-HGA16 TAAR1, Fluo-8 calcium fluorescence, antagonist; inhibition, % at 3 µM; 360,000 compounds, 1.5% hits; AID 624466;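 active = inhibition above a per-plate cutoff, the mean inhibition of test compounds on that plate plus 3 SD, cut at about 49% in these data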;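 also: 0% = DMSO plus EC80 beta-PEA response and 100% = DMSO alone without agonist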
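Test system – hTAAR1-expressing CHO RD-HGA16 cells, Gα16-coupled · Also added – β-PEA at EC80 concentration, post-compound challenge · Compound – 3 µM, single point · Incubation – dye loading 75 min at 37 °C, then 30 min room temperature · Measured by – Fluo-8 intracellular calcium dye fluorescence, real-time kinetic reads · Benchmarks – vehicle and agonist controls · Replicates – singlicate, one well per test compound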
OX1R antag-1 = blocks the human orexin 1 receptor; CHO/OX1R cells, Fluo-8 calcium fluorescence, orexin A; O43613; 330,000 compounds, 0.43% hits; inhibition, % at 5 µM; AID 434989;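 active = inhibition above its plate's threshold, mean inhibition of all tested compounds on the plate plus 3 SD, cut at about 37% in these data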;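 also: 0% = orexin A challenge wells and 100% = SB-334867-A antagonist wells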
Target sequence (O43613 whole entry, looked up): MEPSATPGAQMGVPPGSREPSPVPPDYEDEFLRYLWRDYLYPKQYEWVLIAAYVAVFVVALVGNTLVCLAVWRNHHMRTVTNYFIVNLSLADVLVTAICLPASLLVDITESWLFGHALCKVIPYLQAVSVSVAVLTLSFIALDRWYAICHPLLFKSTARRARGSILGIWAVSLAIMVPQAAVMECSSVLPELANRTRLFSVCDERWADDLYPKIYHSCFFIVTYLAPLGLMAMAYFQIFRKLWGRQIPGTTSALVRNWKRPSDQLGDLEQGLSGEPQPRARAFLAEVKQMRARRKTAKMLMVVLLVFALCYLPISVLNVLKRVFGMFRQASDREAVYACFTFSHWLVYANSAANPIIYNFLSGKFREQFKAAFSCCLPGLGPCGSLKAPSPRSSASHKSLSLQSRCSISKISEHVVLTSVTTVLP
GPR7 antag = blocks human GPR7 receptor signaling; AID 1861; 290,000 compounds, 1.1% hits; GPR7-expressing cells, fluorescence antagonist assay; P48145; inhibition, % at 4.4 µM; in the data active = inhibition above about 16%, passing the limit was not always enough;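 also: cells stimulated with the agonist NPW; 0% = agonist with vehicle and 100% = vehicle without agonist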
TAAR1 agonist = agonists of human TAAR1. Q96RJ0. CHO RD-HGA16 TAAR1, Fluo-8 calcium fluorescence; vehicle wells 0%, saturating PEA agonist 100%. activation, % at 3 µM. 360,000 compounds, 0.99% hits. AID 624467;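 active = activation above the mean activation of all test compounds in the run plus 3 SD, cut at about 38% in these data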
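Assay system – CHO-derived RD-HGA16 cells with stable Gα16 and human TAAR1 · Compound dosing – one-point dosing at 3 µM (nominal) · Incubation – 17-24 h seeding, 75 min 37 °C dye, 30 min RT · Measured by – kinetic Fluo-8 calcium fluorescence · Control set – DMSO vehicle as 0%, PEA at EC100 as 100% · Repeats – single well for each compound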
OX1R antag-2 = antagonists of human orexin 1 receptor (OX1R); OX1R-expressing cells, FRET antagonist read-out; inhibition, % at 6.6 µM; 330,000 compounds, 1.8% hits; AID 485270; in the data active = inhibition mostly above about 38%, no sharp cut-off; inactive = mostly below about 40%;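 also: 0% = agonist challenge alone and 100% = reference antagonist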
* hit, by the source's call; nt = no result given. Most compounds without a hit are left out; they make up all but 4.6% or so of the library.

SMILES	CHO parental Ca	TAAR1 antag	OX1R antag-1	GPR7 antag	TAAR1 agonist	OX1R antag-2
Cc1cccc(-c2nc(CSCC(=O)N3CCN(c4ccccn4)CC3)c(C)o2)c1	14	20	0	-1	10	45*
CCn1c2ccccc2c2cc(NC(=O)c3ccc(Br)o3)ccc21	-7	5	48*	19	1	85*
COc1ccc(NC(=O)c2cc3c(=O)n(C)c4ccccc4c3s2)cc1OC	-8	-7	-12	-9	7	54*
Cc1cc(C)cc(N(CC(=O)Nc2ccccc2)C2=NC3CS(=O)(=O)CC3S2)c1 (stereo unspecified)	-12	-7	5	-3	7	61*
Cc1ccc(-c2[nH]nc(N)c2N=Nc2ccccc2C)cc1	56*	-11	14	-29	3	48
CCC(=O)N1CCc2cc(S(=O)(=O)N(CC)c3cccc(C)c3)ccc21	-9	17	-13	-9	9	7
COc1ccc(NC(=O)COc2ccccc2)c(OC)c1	-21	0	-9	4	9	19
C=CCn1c(SCC(=O)c2cccs2)nc2sc(CC)cc2c1=O	56*	37	51*	-7	13	34
Cn1c(=O)c2cc(NCc3ccccc3)nnc2n(C)c1=O	-9	2	-17	-2	10	48*
COC(=O)c1ccc(NC(=O)COc2ccc3c(c2)OCO3)cc1	-10	-7	-20	-6	-1	14
O=C(c1ccco1)N1CCN(c2c([N+](=O)[O-])nn(-c3ccc(Cl)cc3)[n+]2[O-])CC1	-18	-15	-18	1	-1	42*
CS(=O)(=O)c1ccc(C(=O)OCC(=O)NC(=O)C2CCCCC2)cc1[N+](=O)[O-]	17	15	6	-2	3	49*
O=C1N[C@@H](Cc2ccccc2)COC(=O)[C@H](Cc2ccc(F)cc2)CC/C=C/C[C@@H]1CC(=O)N(CCO)Cc1ccccc1	-23	17	-17	nt	3	6
CNC(=O)c1[nH]cnc1C(=O)N[C@@H](Cc1ccccc1)C(=O)OCc1ccccc1	-1	59*	-28	-16	13	22
COc1ccc(C(=O)NNC(=O)CSc2nnc(COc3ccc4ccccc4c3)n2C)cc1	2	-2	-10	5	44*	11
CN(C)CCNc1ncnc2c1ncn2[C@H]1CN(Cc2cccnc2)C[C@@H](CO)O1	nt	3	nt	nt	0	nt
O=C(NCCN1C(=O)S/C(=C\c2cccnc2)C1=O)C1CC(=O)N(Cc2ccco2)C1 (stereo unspecified)	3	-5	-3	-4	10	51
COC(=O)C1CCCCN1C(=O)c1ccc2oc(Cc3ccccc3)nc2c1 (stereo unspecified)	nt	-30	nt	-15	14	nt
C/C=C/C(=O)N1c2ccc(C)cc2C(C)=CC1(C)C	4	-46	-7	-13	2	17
COc1ccccc1Cc1c(-c2ccco2)nc2c3ccccc3ccn12	nt	12	nt	nt	4	nt
COc1cc(CN2C(=O)C(CCc3ccccc3)ON=C2c2cnccn2)cc(OC)c1 (stereo unspecified)	nt	50*	nt	nt	2	nt
CCOC(=O)C(C(=O)OCC)C(C(=O)OCC)N1CCOCC1 (stereo unspecified)	1	-1	-1	-6	1	13
COc1ccc(C)cc1NC(=O)C1CCCN(S(=O)(=O)c2cccs2)C1 (stereo unspecified)	-21	-9	-13	-8	0	37*
Cc1nn(C)c(Nc2ccc(Br)cc2)c1Br	71*	8	40*	8	6	50
O=[N+]([O-])c1ccc2c(OCc3nnc(-c4ccccc4Br)o3)ncnc2c1	-15	-12	-14	-2	3	49*
CCOC(=O)[C@]12CCCC=C1N(Cc1ccccc1)C(=O)[C@H](CC(=O)N1CCOCC1)C2	nt	3	nt	nt	0	nt
CC(NC1=CC(=O)c2cccnc2C1=O)C(O)c1ccccc1 (stereo unspecified)	nt	14	nt	nt	9	nt
Cc1ccc(NC(=S)NC(=O)C2CCC2)cc1C	-8	0	-1	-1	0	35

Bioassay records as filed in PubChem.
